TAAR1 antagonist = human TAAR1 antagonists, primary screen, Fluo-8 calcium fluorescence, CHO RD-HGA16 cells. Trace amine-associated receptor 1 (Homo sapiens), Q96RJ0. antagonist. inhibition, % at 3 µM. 360,000 tested, 1.5% active. AID 624466, 2012;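 active = inhibition above a per-plate cutoff, the mean inhibition of test compounds on that plate plus 3 SD, cut at about 49% in these data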
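Test system: CHO RD-HGA16 cells bearing hTAAR1 | Reagent: β-PEA, EC80 | Compound dosing: 3 µM, single point | Schedule: Dye loading 75 min at 37 °C, then 30 min room temperature | Signal: Calcium fluorescence with Fluo-8 | Evaluation: Percent inhibition of PEA-evoked calcium signal, max/basal emission ratio | Control set: DMSO-only wells and EC80 β-PEA-stimulated wells | Repeats: Singlicate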
CHRM1 agonist = human M1 muscarinic receptor agonists, primary screen, Fluo-8 calcium fluorescence, CHO-K1 cells, HTS | Muscarinic acetylcholine receptor M1 (Homo sapiens), P11229 | CHO-K1 hM1, agonist mode; 0% DMSO, 100% acetylcholine EC100 | activation, % at 3 µM | 360,000 tested, 0.33% active | AID 588814, 2011;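 active = activation above the run's mean compound activation plus 3 SD, cut at about 16% in these data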;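 also: peak over basal fluorescence ratio within a 140 s kinetic read after compound addition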
Target sequence (P11229 whole entry, looked up): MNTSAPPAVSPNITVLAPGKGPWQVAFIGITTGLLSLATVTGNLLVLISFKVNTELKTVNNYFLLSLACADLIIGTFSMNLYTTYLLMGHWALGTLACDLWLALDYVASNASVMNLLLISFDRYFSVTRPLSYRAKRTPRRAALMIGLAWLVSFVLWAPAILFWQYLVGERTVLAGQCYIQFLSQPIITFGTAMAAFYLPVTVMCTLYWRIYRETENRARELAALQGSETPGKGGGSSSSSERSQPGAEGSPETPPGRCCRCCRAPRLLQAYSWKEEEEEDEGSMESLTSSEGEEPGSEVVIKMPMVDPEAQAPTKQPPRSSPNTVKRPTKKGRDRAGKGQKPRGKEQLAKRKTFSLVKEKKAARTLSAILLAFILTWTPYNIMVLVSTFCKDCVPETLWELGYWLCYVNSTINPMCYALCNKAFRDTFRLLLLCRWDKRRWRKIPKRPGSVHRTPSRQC
M1 PAM = human M1 muscarinic receptor positive allosteric modulators, primary screen, CHO-K1 cells, Fluo-8 calcium fluorescence, 1536-well | CHO-K1 hM1, ACh EC20; 0% = ACh EC20, 100% = maximal ACh | 360,000 tested, 0.088% active | Muscarinic acetylcholine receptor M1 (Homo sapiens), P11229 | activation, % at 3 µM; in the data active = activation above about 19%, passing the limit was not always enough
CHRM1 antagonist = human M1 muscarinic receptor antagonists, primary screen, CHO-K1 cells, Fluo-8 calcium fluorescence, 1536-well; CHO-K1 hM1, ACh EC80 antagonist; 360,000 tested, 1.3% active; inhibition, % at 3 µM;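 active = percent inhibition above its own plate's cutoff, namely the mean of that plate's compound wells plus 3 SD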;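 also: peak over basal fluorescence ratio during 140 s after agonist addition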
TAAR1 agonist = human TAAR1 agonists, primary screen, Fluo-8 calcium fluorescence, CHO RD-HGA16 cells | Trace amine-associated receptor 1 (Homo sapiens), Q96RJ0 | vehicle wells 0%, saturating PEA agonist 100% | activation, % at 3 µM | 360,000 tested, 0.99% active | AID 624467, 2012;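 active = activation above the mean activation of all test compounds in the run plus 3 SD, cut at about 38% in these data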
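Assay system: CHO-derived RD-HGA16 cells with stable Gα16 and human TAAR1; timing: 17-24 h seeding, 75 min 37 °C dye, 30 min RT; read-out: % activation from peak over basal fluorescence ratio, DMSO-to-PEA scaled; measured by: kinetic Fluo-8 calcium fluorescence; benchmarks: low control DMSO, high control PEA (EC100); doses: 3 µM single concentration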
nonsel antag count = nonselective antagonists in TAAR1 counter-screen cells, counter-screen for hTAAR1 antagonist project, cell-based, fluorescence, calcium; shares compounds with TAAR1 antagonist; counterscreen cell line, antagonist mode; inhibition, % at 3 µM; 2,400 tested, 77% active; in the data active = inhibition above about 22%;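 also: CHO-Ga16 host cells stimulated with ATP at an EC80 level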
TAAR1 ant conf = human TAAR1 antagonists, retest of hits, confirmation, cell-based, fluorescence. shares compounds with TAAR1 antagonist. TAAR1-expressing cells, fluorescence antagonist read-out. inhibition, % at 3 µM. 2,400 tested, 40% active. AID 651785, 2012; in the data active = inhibition above about 49%;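 also: CHO-Ga16 host cells challenged with agonist PEA near its EC80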
Ga16 ag counter = calcium activation in Ga16-expressing cells, counter-screen for TAAR1 antagonist project, cell-based, fluorescence; shares compounds with TAAR1 antagonist; agonist counterscreen; activation, % at 3 µM; 2,400 tested, 18% active; AID 651953, 2012; in the data active = activation above about 12%
TAAR1 ag count = TAAR1 activation by candidate antagonists – cell-based, fluorescence, counter-screen for TAAR1 antagonist project. shares compounds with TAAR1 antagonist. hTAAR1 cell line, agonist mode. activation, % at 3 µM. 2,400 tested, 2% active. AID 651955, 2012; in the data active = activation above about 37%;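 also: CHO cells stably expressing TAAR1 with calcium dye readout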
A number is an active result; . = inactive; / = no result shown. A selection: hits, their analogues and other compounds. The true share with any hit is near 3.4%.

SMILES | TAAR1 antagonist | CHRM1 agonist | M1 PAM | CHRM1 antagonist | TAAR1 agonist | nonsel antag count | TAAR1 ant conf | Ga16 ag counter | TAAR1 ag count
O=C(NCC1=C(c2cccc3ccccc23)C[C@@H]2CC[C@H]1N2Cc1ccco1)c1cccs1 | . | . | . | . | . | / | / | / | /
COc1ccc(-n2nnnc2C(c2ccccc2OC(F)(F)F)N2CCC(n3c(=O)[nH]c4ccccc43)CC2)cc1 (stereo not given) | . | . | . | . | . | / | / | / | /
COc1ccc(-n2nnnc2C(CCc2ccccc2)N2CCC(n3c(=O)[nH]c4ccccc43)CC2)cc1 (stereo not given) | 57 | . | . | . | . | . | . | . | .
Cc1nc2ccccc2c(=O)n1-c1ccc(-c2ccccc2)cc1 | 50 | . | . | . | . | 23 | . | . | .
CC12CC(O)C3C(CCC4=CC(=O)CCC43C)C1CCC2=O (stereo not given) | . | . | . | . | . | / | / | / | /
CCC(C)N1C(=O)NC(=O)C2(Cc3c(ccc4ccccc34)N(C)C2)C1=O (stereo not given) | 56 | . | . | 44 | . | 33 | 52 | . | .
COc1cccc(NP(=O)(Oc2ccc(Cl)cc2)Oc2ccc(Cl)cc2)c1 | 59 | . | . | . | . | . | . | . | .
CCCCn1nnnc1C(CCc1ccccc1)N1CCC(n2c(=O)[nH]c3ccccc32)CC1 (stereo not given) | 67 | . | . | . | . | . | . | . | .
CCCCn1nnnc1C(CCSC)N1CCC(n2c(=O)[nH]c3ccccc32)CC1 (stereo not given) | 65 | . | . | . | . | 29 | 54 | . | .
COC(=O)C1=C(c2ccccc2OCc2ccccc2)C[C@@H]2CC[C@H]1N2C(=O)NCc1cccc(F)c1 | . | . | . | . | . | / | / | / | /
COC(=O)C1=C(c2ccc(F)cc2OCc2ccccc2)C[C@@H]2CC[C@H]1N2C(=O)NCc1ccc(OC)cc1 | 62 | . | . | . | . | . | . | . | .
CC1CN(c2ccccn2)C(C)CN1C(=O)C(O)(c1ccccc1)c1ccccc1 (stereo not given) | . | . | . | . | . | / | / | / | /
Cc1nn(CC(C)C)c(Cl)c1C(=O)NC1CCCCC1 | . | . | . | . | . | / | / | / | /
COC(=O)C1=C(c2ccc(F)cc2OCc2ccccc2)C[C@@H]2CC[C@H]1N2C(=O)NCCOc1ccc(OC)cc1 | 59 | . | . | . | . | . | . | . | .
COc1ccc2nc(-c3ccc(CN4CCC(n5nnc6ccccc65)CC4)cc3)c(-c3ccccc3)nc2c1 | 50 | / | / | / | . | . | . | . | .
CCOC(=O)CC(SP1(=S)OCC2(CCCCC2)CO1)C(=O)OCC (stereo not given) | 58 | . | . | . | . | . | . | . | .
Cc1ccc2nc(-c3ccc(CN4CCC(n5nnc6ccccc65)CC4)cc3)c(-c3ccccc3)nc2c1 | 75 | / | / | / | . | 27 | . | . | .
N#Cc1ncc(N=Cc2ccc(N(CCCl)CCCl)cc2)s1 | . | . | . | . | . | / | / | / | /
COC(=O)C1=C(c2ccc(F)cc2OCc2ccccc2)C[C@@H]2CC[C@H]1N2C(=O)NCCOc1ccccc1 | 69 | . | . | . | . | . | . | 13 | .
C[C@]12C[C@H](O)[C@@H](O)C[C@@H]1CC[C@@H]1[C@@H]2CC[C@]2(C)C(=O)CC[C@@H]12 | 51 | . | . | . | . | / | / | / | /
O=C(NCCN1CCC2(CC1)C(=O)NCN2c1ccccc1)c1ccc(F)cc1F | . | / | / | / | . | / | / | / | /
O=P(Nc1ccccc1)(Nc1ccccc1)Oc1ccc(Cl)cc1 | / | . | . | . | / | / | / | / | /
CC(=O)OCC[N+](C)(C)C | . | / | / | / | . | / | / | / | /
COC(=O)C1=C(c2ccc(F)cc2OCc2ccccc2)C[C@@H]2CC[C@H]1N2C(=O)NCc1cccc(OC)c1 | 74 | . | . | . | . | 29 | . | . | .
Cc1ccc2nc(-c3ccc(CN4CCC(n5c(=O)[nH]c6ccccc65)CC4)cc3)c(-c3ccccc3)nc2c1 | . | / | / | / | . | / | / | / | /
SMILES | TAAR1 antagonist | CHRM1 agonist | M1 PAM | CHRM1 antagonist | TAAR1 agonist | nonsel antag count | TAAR1 ant conf | Ga16 ag counter | TAAR1 ag count
CCCCn1nnnc1C(C1CC1)N1CCC(n2c(=O)[nH]c3ccccc32)CC1 (stereo not given) | 73 | . | . | . | . | 24 | . | . | .
CC(=O)C1C(N2CC2)CC2C3CC=C4CC(O)CCC4(C)C3CCC21C (stereo not given) | . | . | . | . | . | / | / | / | /
C[N+](C)(C)CCOC(=O)CBr | . | 20 | . | . | . | / | / | / | /
COc1ccc2c(c1)CC1(CN2C)C(=O)NC(=O)N(CCc2ccccc2)C1=O (stereo not given) | . | . | . | . | . | / | / | / | /
CN1C2CNC(=O)CC1C1CCC2C1 (stereo not given) | . | . | . | . | . | / | / | / | /
CN(C)P1(=O)N(C)CCN1C | . | . | . | . | . | / | / | / | /
C=C1C(C)C2C(Cc3ccccc3)NC(=O)C23OC(=O)/C=C/C(O)CCCC(C)C/C=C/C3C1O (stereo not given) | 70 | . | . | . | . | . | 50 | 13 | .
O=P(Nc1cccc(F)c1)(Oc1ccccc1F)Oc1ccccc1F | 90 | . | . | . | . | 29 | 67 | . | .
COc1cc2c(cc1OC)C13CCN4CC5CCOC6CC(=O)N2C1C6C5CC43 (stereo not given) | . | . | . | . | . | / | / | / | /
Cc1ccc(-n2c(C)nc3ccccc3c2=O)cc1C | . | . | . | . | . | / | / | / | /
CCCCn1nnnc1C(C1CC1)N1CCC2(CC1)C(=O)NCN2c1ccccc1 (stereo not given) | . | . | . | . | . | / | / | / | /
COc1ccc(-n2c(/C=C/c3ccc(O)c(OC)c3)nc3ccccc3c2=O)cc1 | 59 | . | . | . | . | 29 | . | . | .
COc1ccc(-n2c(/C=C/c3ccc(O)cc3)nc3ccccc3c2=O)cc1 | 66 | . | . | . | . | 30 | . | . | .

Assay outcomes from PubChem.
